Assay results taken from ChEMBL document CHEMBL1144241, “Deuterium isotope effects for the oxidation of 1-methyl-3-phenyl-3-pyrrolinyl analogues by monoamine oxidase B” (Bioorg Med Chem, 2008).

Assays:
[1] = system: Papio; assay: Activity of baboon liver mitochondrial MAOB per mg of mitochondria by HPLC/UV analysis
Summary of the method: (§1)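 Enzyme source was baboon liver mitochondria (no MAO-A inactivation), at 0.15 mg protein/mL in 100 mM sodium phosphate, pH 7.4. Substrate oxalate salts were tested at eight concentrations, 12.5–2000 µM, for 10 min at 37 °C, then stopped with trichloroacetic acid and centrifuged. Pyrrolyl products were measured by HPLC-UV at 270 nm against calibration curves. Initial rates were fitted to Michaelis–Menten, in triplicate, mean ± SEM.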

[2] = system: Papio; assay: Activity of baboon liver mitochondrial MAOB per mg of mitochondria assessed as oxidation of 1-methyl-3-phenyl-3-pyrroline by HPLC/UV analysis; conditions: tested as the 2H-labelled form; summary of the method: as §1
[3] = system: Papio; assay: Ratio of Vmax to Km for baboon liver mitochondrial MAOB assessed as oxidation of 1-methyl-3-phenyl-3-pyrroline by HPLC/UV analysis; conditions: tested as the 2H-labelled form; summary of the method: as §1
[4] = system: Papio; assay: Activity of baboon liver mitochondrial MAOB by HPLC/UV analysis; summary of the method: as §1
[5] = Metabolic stability in (R)-deprenyl pre-inactivated baboon liver mitochondrial fraction assessed as oxidation to 1-methyl-3-phenylpyrrole; format: ADME, Papio
[6] = system: Papio; assay: Deuterium isotope effect on Vmax/Km for baboon liver mitochondrial MAOB assessed as oxidation of 1-methyl-3-(4-fluorophenyl-3-pyrroline by HPLC/UV analysis; conditions: tested as the 2H-labelled form
[7] = system: Papio; assay: Activity of baboon liver mitochondrial MAOB per mg of mitochondria assessed as oxidation of 1-methyl-3-(4-fluorophenyl-3-pyrroline by HPLC/UV analysis; conditions: tested as the 2H-labelled form
Summary of the method: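 Baboon liver mitochondrial fraction as MAO-B source (no MAO-A activity; protein by Bradford), 0.15 mg protein/mL, in 100 mM sodium phosphate pH 7.4. Substrate as oxalate salt at eight concentrations, 12.5–2000 µM. Incubated 10 min at 37 °C; stopped with trichloroacetic acid. Pyrrolyl product quantified by HPLC-UV at 270 nm against calibration curve. Triplicates; Michaelis–Menten fit for Km and Vmax (nmol/min-mg mitochondria).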

[8] = Metabolic stability in (R)-deprenyl pre-inactivated baboon liver mitochondrial fraction assessed as pyrrolyl oxidation product at 50 uM after 10 mins by HPLC analysis; format: ADME, Papio

| D(Vmax/Km) isotope effect [6] | D(Km) isotope effect [7] | D(Vmax) isotope effect [7] | Compound | Vmax [1] [nmol/min] | Vmax ([1]; tested as the 2H-labelled form) [nmol/min] | Km [2] [µM] | Vmax [2] [nmol/min] | Vmax/Km [3] [nmol/min.µM] | Km [4] [µM] | Km ([4]; tested as the 2H-labelled form) [µM] | Activity [5] [%] | Activity [8] [%] |
| --- | --- | --- | --- | --- | --- | --- | --- | --- | --- | --- | --- | --- |
|  |  |  | CN1CC=C(c2ccccc2)C1 | 9.07 | 2.11 | 0.8 | 4.29 | 5.71 | 118 | 157 | 8.4 |  |
| 3.37 | 1.19 | 3.98 | CN1CC=C(c2ccc(F)cc2)C1 | 15.7 | 3.96 |  |  |  | 87.2 | 73.8 |  |  |
|  |  |  | [2H]C1=C(c2ccccc2)C([2H])([2H])N(C)C1([2H])[2H] |  |  |  |  |  |  |  |  | 2.6 |
